From article PMC4188730 (European journal of medicinal chemistry, 2014)
“Also recorded” adds a separate entry of the source.

Tests used:
HDAC isoforms = details: cited from earlier work
[1] = tested on: HCT116 colorectal cancer cell line; assay: Cytoproliferation; assay type: cell-based; details: for effect on cell growth: HCT116, 96 hours, up to the highest concentration tested, 5 μM; for effect on cytoproliferation at lower concentrations: HCT116, 0.01, 0.1 and 1.0 nM (data not shown)
Summary of the method: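 HCT116 colorectal carcinoma cells seeded at 3×10⁴ cells/well in quadruplicate, attached overnight. Medium then replaced with fresh medium containing test compound; incubated 96 hours at 37 °C, 5% CO₂. CellTiter 96 One Solution MTS reagent added for 1.5 h at 37 °C, absorbance read at 490 nm. Points are mean of two experiments, 4 replicates each, with SEM.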

[2] = tested on: global H3K9 acetylation in HCT116 cells; assay: Western blot of global histone H3K9 acetylation; assay type: cell-based; details: HCT116, 24 hours, 100 nM and 1 μM; for induction of global H3K9 (H3) acetylation: 10 nM; for concentration at which increase of global H3K9 acetylation was observed: tested at 10 nM
Summary of the method: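 HCT116 cells exposed 24 hours to test compound at 10 nM, 100 nM or 1 μM, or to DMSO. Lysed in RIPA buffer (50 mmol/L Tris-HCl, 1% NP-40, 0.25% deoxycholate, 150 mmol/L NaCl, 50 mmol/L NaF). Protein quantified by DC assay, 30 μg/lane run on SDS-PAGE. Blots probed for acetyl-H3 with β-actin loading control, detected by dye-conjugated secondaries on infrared scanner.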

recombinant HDAC6 = target: T1, recombinant HDAC6 (Homo sapiens, UniProt Q9UBN7); assay: Fluorimetric HDAC activity assay, recombinant HDAC6; assay type: biochemical; details: 0–5 μM
T1 sequence (Q9UBN7 1-1215): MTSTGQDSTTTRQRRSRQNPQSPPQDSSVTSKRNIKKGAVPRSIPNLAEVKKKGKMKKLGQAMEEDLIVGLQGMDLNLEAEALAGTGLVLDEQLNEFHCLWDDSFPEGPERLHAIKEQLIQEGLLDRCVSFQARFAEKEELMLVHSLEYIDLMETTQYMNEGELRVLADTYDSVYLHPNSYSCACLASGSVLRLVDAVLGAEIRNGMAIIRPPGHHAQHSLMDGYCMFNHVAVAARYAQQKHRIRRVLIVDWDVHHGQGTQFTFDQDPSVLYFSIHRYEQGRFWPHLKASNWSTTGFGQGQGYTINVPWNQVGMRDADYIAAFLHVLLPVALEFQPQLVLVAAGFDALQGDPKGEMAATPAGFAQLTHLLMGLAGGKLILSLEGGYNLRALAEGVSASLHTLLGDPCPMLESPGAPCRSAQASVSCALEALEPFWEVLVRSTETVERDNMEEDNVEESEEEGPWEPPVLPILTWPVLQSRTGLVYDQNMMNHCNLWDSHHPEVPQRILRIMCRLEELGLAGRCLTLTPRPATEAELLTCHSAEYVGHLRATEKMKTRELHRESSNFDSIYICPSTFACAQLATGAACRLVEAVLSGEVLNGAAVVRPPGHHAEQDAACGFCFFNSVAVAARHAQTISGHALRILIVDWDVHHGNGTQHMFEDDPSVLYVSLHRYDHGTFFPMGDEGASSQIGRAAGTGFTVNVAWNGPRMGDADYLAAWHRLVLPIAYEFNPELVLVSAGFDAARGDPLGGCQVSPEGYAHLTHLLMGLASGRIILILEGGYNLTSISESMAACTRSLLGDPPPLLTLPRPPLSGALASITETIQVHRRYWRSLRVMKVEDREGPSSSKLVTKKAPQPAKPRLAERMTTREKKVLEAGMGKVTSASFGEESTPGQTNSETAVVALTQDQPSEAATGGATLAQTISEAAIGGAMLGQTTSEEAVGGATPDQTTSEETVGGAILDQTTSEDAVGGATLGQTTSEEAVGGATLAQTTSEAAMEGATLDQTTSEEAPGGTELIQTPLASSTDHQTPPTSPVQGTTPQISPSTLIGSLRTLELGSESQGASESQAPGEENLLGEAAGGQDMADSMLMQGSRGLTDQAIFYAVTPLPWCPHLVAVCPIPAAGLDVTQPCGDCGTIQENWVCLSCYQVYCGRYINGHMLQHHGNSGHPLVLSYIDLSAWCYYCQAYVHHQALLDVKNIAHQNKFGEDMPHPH

recombinant HDAC1 = recombinant HDAC1 (Homo sapiens, UniProt Q13547); assay: Fluorimetric HDAC activity assay, recombinant HDAC1; assay type: biochemical; details: at 0.1 μM, 1 hour
Chain of recombinant HDAC1 (Q13547 whole entry): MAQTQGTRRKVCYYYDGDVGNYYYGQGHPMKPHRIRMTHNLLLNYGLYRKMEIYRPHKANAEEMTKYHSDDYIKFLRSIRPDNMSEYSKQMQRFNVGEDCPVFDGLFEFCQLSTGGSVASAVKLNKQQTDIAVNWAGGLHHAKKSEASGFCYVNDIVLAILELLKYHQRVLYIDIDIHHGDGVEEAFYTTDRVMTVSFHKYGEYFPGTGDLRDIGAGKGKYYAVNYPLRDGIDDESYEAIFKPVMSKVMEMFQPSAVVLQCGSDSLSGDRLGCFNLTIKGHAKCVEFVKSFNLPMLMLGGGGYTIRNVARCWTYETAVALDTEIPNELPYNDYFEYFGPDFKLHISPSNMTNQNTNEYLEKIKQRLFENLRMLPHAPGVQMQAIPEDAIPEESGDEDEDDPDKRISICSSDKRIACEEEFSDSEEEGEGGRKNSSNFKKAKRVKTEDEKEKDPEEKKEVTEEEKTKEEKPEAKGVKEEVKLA

human cancer cells = details: cited from earlier work

CCCCCCCC(=O)SCCC=CC1CC(=O)NCc2nc(cs2)C2=NC(C)(CS2)C(=O)NC(C(C)C)C(=O)O1 (single isomer, unassigned) [enantiomer of largazole]
potency in inhibiting HDAC isoforms relative to largazole (HDAC isoforms): three times less potent

CCCCCCCC(=O)SCC/C=C/[C@@H]1CC(=O)NCc2nc(cs2)C2=N[C@](C)(CS2)C(=O)N[C@@H](C(C)C)C(=O)O1 [Analogue 12]
effect on cell growth [1]: minimal effect
induction of global H3K9 (H3) acetylation [2]: very little induction; also recorded: slight increase; also recorded: no change; also recorded: slight induction

CCCCCCCC(=O)SCC/C=C/[C@@H]1CC(=O)NCc2nc(cs2)C2=N[C@@](C)(CS2)C(=O)N[C@H](Cc2cccc3ccccc23)C(=O)O1 [Analogue 16a]
effect on cell growth [1]: minimal effect; also recorded: no effect
induction of global H3K9 (H3) acetylation [2]: very little induction; also recorded: no change; also recorded: failed to induce
HDAC6 specific inhibition (comparison among analogues) (recombinant HDAC6): least amount

C=CCC1NC(=O)C2(C)CSC(=N2)c2csc(n2)CNC(=O)CC(C=CCCSC(=O)CCCCCCC)OC1=O (stereo not shown) [Analogue 16b]
effect on cytoproliferation at lower concentrations [1]: No significant effect
effect on cell growth [1]: significant effect
induction of global H3K9 (H3) acetylation [2]: greatest induction; also recorded: robust induction
concentration at which increase of global H3K9 acetylation was observed [2]: 100 nM

CCCCCCCC(=O)SCC/C=C/[C@@H]1CC(=O)NCc2nc(cs2)C2=N[C@@](C)(CS2)C(=O)N[C@@H](Cc2cccc3ccccc23)C(=O)O1 [Analogue 16c]
effect on cytoproliferation at lower concentrations [1]: No significant effect
effect on cell growth [1]: significant effect
induction of global H3K9 (H3) acetylation [2]: greatest induction; also recorded: robust induction
concentration at which increase of global H3K9 acetylation was observed [2]: 10 nM
inhibition of HDAC1 activity (recombinant HDAC1): about 15%

CCCCCCCC(=O)SCCC=CC1CC(=O)NCc2nc(cs2)C2=NC(C)(CS2)C(=O)NC(C(C)C)C(=O)O1 (stereo not shown) [C-2 epimer of largazole]
inhibitory potency against HDAC isoforms (HDAC isoforms): sub-micromolar

CCCCCCCC(=O)SCCC=CC1CC(=O)NCc2nc(cs2)C2=NC(C)(CS2)C(=O)NC(Cc2ccc(O)cc2)C(=O)O1 [L-tyrosine analogue]
selectivity toward human cancer cells over normal cells (human cancer cells): 100 fold

CCCCCCCC(=O)SCC/C=C/[C@@H]1CC(=O)NCc2nc(cs2)C2=N[C@@](C)(CS2)C(=O)N[C@@H](C(C)C)C(=O)O1 [largazole, reference compound]
GI50 ([1]; Homo sapiens, HCT-116, 96 h): < 10 nM
concentration at which increase of global H3K9 acetylation was observed [2]: 10 nM
